Test results: ChEMBL document CHEMBL3804799, “Synthesis and Biological Evaluation of Novel σ1 Receptor Ligands for Treating Neuropathic Pain: 6-Hydroxypyridazinones” (J Med Chem, 2016)

Assays:
[1] = target: Sigma non-opioid intracellular receptor 1 (Cavia porcellus, UniProt Q60492); experiment: Displacement of [3H]-(+)-pentazocine from Sigma1 receptor in Dunkin Hartley guinea pig brain membrane after 180 mins by liquid scintillation counting analysis
Procedure, shortened: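 Guinea pig brain (minus cerebellum) P2 membranes in Tris-HCl. Incubated with [³H]-(+)-pentazocine (4.0 nM solution added) in pH 8.0 buffer, 25 °C for 180 min; nonspecific binding with haloperidol. Filtered through PEI-presoaked GF/B filters; scintillation counting. Compounds in 5% DMSO, six concentrations (10⁻⁵–10⁻¹⁰ M). […] At least three experiments.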

[2] = Displacement of [3H]-DTG from Sigma2 receptor in Dunkin Hartley guinea pig brain membrane after 120 mins by liquid scintillation counting analysis in presence of sigma1 blocker (+)-SKF-10047; parameters: species or system Cavia porcellus
Procedure, shortened: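 Guinea pig brain P2 membranes incubated with 3 nM [³H]-DTG plus 400 nM (+)-SKF-10047 to block σ1 sites, Tris-HCl pH 8.0, 25 °C for 120 min; nonspecific binding with DTG. Filtration on PEI-presoaked GF/B filters, scintillation counting. […] At least three experiments.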

Cavia porcellus = species on record: Cavia porcellus; experiment: Selectivity ratio of Ki for Sigma2 receptor in Dunkin Hartley guinea pig brain membrane to Ki for Sigma1 receptor in Dunkin Hartley guinea pig brain membrane
Procedure, shortened: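 Guinea pig brain P2 membranes, minus cerebellum. σ1: [3H]-(+)-pentazocine, haloperidol for nonspecific binding, 25 °C for 180 min. σ2: 3 nM [3H]-DTG with 400 nM (+)-SKF-10047 masking σ1, DTG for nonspecific binding, 25 °C for 120 min. Six concentrations, 10⁻⁵ to 10⁻¹⁰. Filter-bound radioactivity counted. Hill-fit IC50 converted by Cheng–Prusoff, at least three experiments each; ratio σ2 Ki/σ1 Ki.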

[3] = target: Voltage-gated inwardly rectifying potassium channel KCNH2 (Homo sapiens, UniProt Q12809); experiment: Inhibition of human ERG expressed in HEK293 cells assessed as tail current at -50 mV holding potential by whole-cell patch clamp method
[4] = Acute toxicity in po dosed Kun Ming mouse assessed as mortality after 24 hrs; assay type: organism-based; settings: in vivo
Procedure, shortened: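 Mice, 10 per group, given a single oral dose (10 mL/kg) of 0.5% methylcellulose vehicle or test compound at 200, 500, 1000, 1500 or 2000 mg/kg. Survivors were counted 24 h after dosing and percent mortality per group was calculated. LD50 was derived by statistical analysis.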

Mus musculus [5] = experiment: Toxicity in Kun Ming mouse assessed as reduction in the permanence time on the rotating rod at 80 mg/kg, ig measured after 30 to 120 mins by rotarod test; assay type: organism-based; settings: in vivo, po
Procedure, shortened: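 Mice were pre-trained; any that could not stay 300 s on the rod at 10 rpm were excluded. Latency to fall from the rod rotating at 10 rpm was recorded 30, 60, 90 and 120 min after intragastric dosing. 8–10 mice per group.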

Mus musculus [6] = experiment: Antiallodynic activity in Kun Ming mouse assessed as paw licking time at 160 mg/kg, ig administered 15 mins prior to formalin challenge measured after15 to 45 mins post formalin dosing; assay type: functional
Procedure, shortened: (§1)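 Mice received 20 μL of 2.5% formalin (0.92% formaldehyde) in the dorsal right hind paw. Time spent licking or biting the paw was scored at 0–5 min (phase I) and 15–45 min (phase II), with a mirror behind the glass cylinder. Vehicle was 30% PEG 400 at 10 mL/kg, given 15 min before formalin. n = 10–12 per group. % antinociception = (LT_V − LT_D)/LT_V × 100.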

Mus musculus [7] = experiment: Antiallodynic activity in Kun Ming mouse assessed as paw biting time at 160 mg/kg, ig administered 15 mins prior to formalin challenge measured after 15 to 45 mins post formalin dosing; assay type: functional; procedure, shortened: as §1

Chain of Sigma non-opioid intracellular receptor 1 (Q60492 whole entry): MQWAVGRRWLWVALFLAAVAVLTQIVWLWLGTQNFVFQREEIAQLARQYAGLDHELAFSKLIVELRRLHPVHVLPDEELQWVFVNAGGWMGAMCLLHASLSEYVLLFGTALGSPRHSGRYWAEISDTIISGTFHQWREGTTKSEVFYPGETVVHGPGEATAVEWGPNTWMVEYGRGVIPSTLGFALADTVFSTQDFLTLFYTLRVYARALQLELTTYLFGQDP
Chain of Voltage-gated inwardly rectifying potassium channel KCNH2 (Q12809 whole entry): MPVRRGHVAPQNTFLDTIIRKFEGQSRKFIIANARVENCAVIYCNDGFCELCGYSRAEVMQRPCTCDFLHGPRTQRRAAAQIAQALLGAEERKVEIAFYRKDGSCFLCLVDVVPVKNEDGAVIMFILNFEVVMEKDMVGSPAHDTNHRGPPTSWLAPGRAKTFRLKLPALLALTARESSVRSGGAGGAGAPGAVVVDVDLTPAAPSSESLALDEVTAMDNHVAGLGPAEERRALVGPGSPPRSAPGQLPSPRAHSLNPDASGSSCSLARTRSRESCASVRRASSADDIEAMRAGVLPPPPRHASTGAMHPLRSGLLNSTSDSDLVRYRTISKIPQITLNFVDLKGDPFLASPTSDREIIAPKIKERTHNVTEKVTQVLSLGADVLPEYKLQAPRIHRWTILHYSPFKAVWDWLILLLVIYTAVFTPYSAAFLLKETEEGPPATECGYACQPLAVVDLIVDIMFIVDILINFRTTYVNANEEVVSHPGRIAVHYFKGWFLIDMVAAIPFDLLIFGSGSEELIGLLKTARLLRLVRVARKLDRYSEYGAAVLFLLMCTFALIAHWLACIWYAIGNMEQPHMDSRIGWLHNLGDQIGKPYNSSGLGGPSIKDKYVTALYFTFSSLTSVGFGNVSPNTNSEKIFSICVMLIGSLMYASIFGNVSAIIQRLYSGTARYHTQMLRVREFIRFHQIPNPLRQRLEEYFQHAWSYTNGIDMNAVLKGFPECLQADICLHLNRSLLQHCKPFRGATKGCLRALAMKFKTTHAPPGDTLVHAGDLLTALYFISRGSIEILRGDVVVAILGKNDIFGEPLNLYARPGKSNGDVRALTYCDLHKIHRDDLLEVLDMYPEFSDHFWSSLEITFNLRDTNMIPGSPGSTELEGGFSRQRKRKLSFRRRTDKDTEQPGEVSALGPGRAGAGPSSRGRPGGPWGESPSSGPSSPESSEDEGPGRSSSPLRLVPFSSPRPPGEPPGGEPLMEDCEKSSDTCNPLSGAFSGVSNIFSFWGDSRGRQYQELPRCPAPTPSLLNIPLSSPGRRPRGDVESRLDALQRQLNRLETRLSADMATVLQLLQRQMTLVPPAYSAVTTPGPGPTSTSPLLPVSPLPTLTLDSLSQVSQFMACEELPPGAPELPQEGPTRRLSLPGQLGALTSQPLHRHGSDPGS

SMILES	Ki [1] [nM]	Ki [2] [nM]	Ratio Ki (Cavia porcellus)	IC50 [3] [nM]	LD50 at 24 h [4] [mg/kg]	Activity (Mus musculus [5])	Time (Mus musculus [6]) [s]	Time (Mus musculus [7]) [s]
CC1CCN(CCCOc2ccc(=O)n(-c3ccc4ccccc4c3)n2)CC1	84.1	913	10.8					
O=c1ccc(OCCCN2CCCCC2)nn1-c1ccc(F)cc1	17	> 2000						
CC1CCN(CCCOc2ccc(=O)n(-c3cc(Cl)cc(Cl)c3)n2)CC1	43	1320	30.7					
O=c1ccc(OCCCN2CCCCC2)nn1-c1ccc(F)c(Cl)c1	10	1580	158	980	900			
O=c1ccc(OCCCN2CCCCC2)nn1C1CCCC1	> 2000	> 2000						
O=c1ccc(OCCCN2CCCCC2)nn1-c1ccc(Cl)cc1Cl	25	809	32.3					
O=c1ccc(OCCN2CCCCC2)nn1-c1ccccc1	> 2000	> 2000						
O=c1ccc(OCCCN2CCOCC2)nn1-c1ccccc1	66.3	502	7.6					
O=c1ccc(OCCCN2CCCCC2)nn1-c1ccc2ccccc2c1	74.1	895	12.1					
CC1CC(C)CN(CCCCOc2ccc(=O)n(-c3ccccc3)n2)C1 (stereo not given)	222	1370	6.2					
Cc1ccc(-n2nc(OCCCN3CCC(C)CC3)ccc2=O)cc1	61.6	1550	25.1					
Cc1cc(OCCN2CCOCC2)nn1-c1ccc2ccccc2c1		> 2000				Toxic		
CC1CCN(CCCOc2ccc(=O)n(-c3ccc(F)c(F)c3)n2)CC1	15	1700	113	2680	1300		59.65	56.43
CC1CCN(CCCCOc2ccc(=O)n(-c3ccccc3)n2)CC1	143	1440	10.1					
CC1CCN(CCCOc2ccc(=O)n(-c3ccc(F)cc3)n2)CC1	19.8	1620	81.7					
CN(C)CCCOc1ccc(=O)n(-c2ccccc2)n1	108	818	7.57					
CC1CCN(CCCOc2ccc(=O)n(-c3ccc(Cl)cc3)n2)CC1	9.5	1780			717			
CC1CCN(CCCOc2ccc(=O)n(-c3ccc(F)c(Cl)c3)n2)CC1	10	1630	163	2160	1530		59.65	56.43
CC1CCN(CCCOc2ccc(=O)n(-c3ccc(Cl)c(Cl)c3)n2)CC1	5	1740	348	1460	575			
CCN(CC)CCCOc1ccc(=O)n(-c2ccccc2)n1	96.5	1170	12.1					
CC(C)N(CCCOc1ccc(=O)n(-c2ccccc2)n1)C(C)C	98.1	1120	11.4					

SMILES	Ki [1] [nM]	Ki [2] [nM]	Ratio Ki (Cavia porcellus)	IC50 [3] [nM]	LD50 at 24 h [4] [mg/kg]	Activity (Mus musculus [5])	Time (Mus musculus [6]) [s]	Time (Mus musculus [7]) [s]
CC1CCN(CCCOc2ccc(=O)n(-c3ccc(Cl)cc3Cl)n2)CC1	35	1100	31.4					
O=c1c2c(c(OCCCN3CCCCC3)nn1-c1ccc(Cl)c(Cl)c1)CCCC2	104	934	8.9					
CN1CCN(CCCOc2ccc(=O)n(-c3ccccc3)n2)CC1	31.7	376	11.9					
O=c1ccc(OCCCN2CCCCC2)nn1-c1ccc(Cl)cc1	9.8	1570	160	1450	754			
O=c1ccc(OCCCCN2CCCCC2)nn1-c1ccccc1	124	1720	13.9					
CC1CC(C)CN(CCCOc2ccc(=O)n(-c3ccccc3)n2)C1 (stereo not given)	46	1820	39.6					
CN1CCCN(CCCOc2ccc(=O)n(-c3ccccc3)n2)CC1	30.3	508	16.8					
Cc1ccc(-n2nc(OCCCN3CCCCC3)ccc2=O)cc1	69	1280	18.6					
O=C1CCN(CCCOc2ccc(=O)n(-c3ccccc3)n2)CC1	580	> 2000						
Cc1c(OCCCN2CCCCC2)nn(-c2ccc(Cl)c(Cl)c2)c(=O)c1C	66.6	1430	21.4					
O=c1c2ccccc2c(OCCCN2CCCCC2)nn1-c1ccc(Cl)c(Cl)c1	140	1510	10.8					
O=c1ccc(OCCCN2CCCCC2)nn1-c1cc(Cl)cc(Cl)c1	30	1300	43.3					
O=c1ccc(OCCCN2CCCCC2)nn1-c1cc(Cl)ccc1Cl	45	902	20					
CC1CCN(CCCOc2ccc(=O)n(-c3cc(Cl)ccc3Cl)n2)CC1	60	870	14.5					
CC1CCN(CCCOc2ccc(=O)n(-c3ccccc3)n2)CC1	28	1460	52.3					
O=c1ccc(OCCCN2CCCC2)nn1-c1ccccc1	35.5	458	12.9					
O=c1ccc(OCCCN2CCCCC2)nn1-c1ccccc1	21.4	1070	50.2					
CC1CCN(CCCOc2ccc(=O)n(-c3cccc(Cl)c3Cl)n2)CC1	55	1200	21.8					
O=c1ccc(OCCCN2CCCCC2)nn1-c1ccc(F)c(F)c1	8	1910			780			
O=c1ccc(OCCCN2CCCCC2)nn1-c1cccc(Cl)c1Cl	48	1620	33.6					
CCN1CCN(CCCOc2ccc(=O)n(-c3ccccc3)n2)CC1	40.1	620	15.5					
